# Assay results taken from ChEMBL document CHEMBL5674876, “Epigenetic Activation of Pro-angiogenic Signaling Pathways in Human Endothelial Progenitors Increases Vasculogenesis” (Stem Cell Reports, 2017).
# The source made the active and inactive calls. The calls are words filed in the database; no cut-off is given here.
# Tests used:
# HUVEC [1] = experiment: Effect on pro-angiogenic property in human umbilical cord derived endothelial colony forming cells assessed as increase in CXCR4 level by qRT-PCR analysis; type: functional, cell-based
# [2] = tested on: Umbilical cord derived endothelial colony forming cell; experiment: Activation of WNT pro-angiogenic pathway in human umbilical cord derived endothelial colony forming cells by measuring FZD2 level in presence of panobinostat by qRT-PCR analysis; type: cell-based; details: filed as activator
# [3] = target: Histone-lysine N-methyltransferase EZH2 (Homo sapiens) (UniProt Q15910); experiment: Inhibition of EZH2 in human umbilical cord derived endothelial colony forming cells assessed as decrease in H3K9me3 level at 0.01 to 5 uM measured after 24 to 72 hrs by Western blotting analysis; type: cell-based; details: Umbilical cord derived endothelial colony forming cell, dose 0.01-5 µM, time 24-72 hrs
# Chain of Histone-lysine N-methyltransferase EZH2 (Homo sapiens) (Q15910 whole entry, looked up): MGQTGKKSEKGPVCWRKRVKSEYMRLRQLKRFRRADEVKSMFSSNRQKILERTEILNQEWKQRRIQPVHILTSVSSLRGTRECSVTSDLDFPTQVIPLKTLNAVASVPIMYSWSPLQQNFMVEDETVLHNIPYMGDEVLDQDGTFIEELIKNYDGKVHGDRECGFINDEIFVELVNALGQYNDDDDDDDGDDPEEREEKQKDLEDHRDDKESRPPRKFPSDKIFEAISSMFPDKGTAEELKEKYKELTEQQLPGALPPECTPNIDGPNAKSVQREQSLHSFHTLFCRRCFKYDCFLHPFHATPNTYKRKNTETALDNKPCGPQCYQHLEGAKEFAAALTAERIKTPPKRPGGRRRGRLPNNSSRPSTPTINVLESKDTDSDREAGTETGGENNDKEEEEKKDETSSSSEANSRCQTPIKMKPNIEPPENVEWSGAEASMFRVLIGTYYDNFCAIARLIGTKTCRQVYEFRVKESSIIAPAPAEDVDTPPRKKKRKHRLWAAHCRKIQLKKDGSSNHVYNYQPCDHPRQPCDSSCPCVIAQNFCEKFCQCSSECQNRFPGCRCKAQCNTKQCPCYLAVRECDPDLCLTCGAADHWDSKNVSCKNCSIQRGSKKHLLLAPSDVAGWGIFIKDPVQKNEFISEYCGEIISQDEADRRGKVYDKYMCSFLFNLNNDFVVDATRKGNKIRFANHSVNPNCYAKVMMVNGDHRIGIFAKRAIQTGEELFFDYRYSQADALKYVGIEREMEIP
# Procedure, shortened: (§1)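 Human cord-blood ECFC clones, at least three independent, passages 3–6, grown in EGM-2 with 10% FBS. Histone methylation marks were assessed by western blot, with total histone H3 and H4 as loading controls.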
# HUVEC [4] = experiment: Downregulation of DKK1 in human umbilical cord derived endothelial colony forming cells by qRT-PCR analysis; type: functional, cell-based
# [5] = tested on: Umbilical cord derived endothelial colony forming cell; experiment: Activation of WNT pro-angiogenic pathway in human umbilical cord derived endothelial colony forming cells by measuring WNT5A level in presence of panobinostat by qRT-PCR analysis; type: cell-based; details: filed as activator
# HUVEC [6] = experiment: Resistance to induction of cell apoptosis in human umbilical cord derived endothelial colony forming cells in presence of panobinostat by annexin V staining analysis; type: functional, cell-based
# Procedure, shortened: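 ECFCs were pretreated with the epigenetic drugs or vehicle and kept in serum-containing EGM-2. Apoptosis was scored by flow cytometry after annexin V and 7-AAD staining. Values are expressed as percentage of vehicle-treated control, mean ±SEM, three independent experiments each in duplicate.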
# HUVEC [7] = experiment: Effect on pro-angiogenic property in human umbilical cord derived endothelial colony forming cells assessed as increase in FZD7 level in presence of panobinostat by qRT-PCR analysis; type: functional, cell-based
# [8] = tested on: Umbilical cord derived endothelial colony forming cell; experiment: Activation of WNT pro-angiogenic pathway in human umbilical cord derived endothelial colony forming cells by measuring FZD5 level in presence of panobinostat by qRT-PCR analysis; type: cell-based; details: filed as activator
# [9] = tested on: Umbilical cord derived endothelial colony forming cell; experiment: Inhibition of H3K9 methyltransferase G9a in human umbilical cord derived endothelial colony forming cells assessed as decrease in protein level by Western blotting analysis; type: cell-based
# Procedure, shortened: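 Cord-blood ECFCs were treated with an EZH2 inhibitor at 5 μM for 72 hr, then an HDAC inhibitor at 10 nM for 2 hr, or with vehicle. Levels of the epigenetic enzymes were read by western blot, with tubulin as loading control.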
# HUVEC [10] = experiment: Effect on human umbilical cord derived endothelial colony forming cells assessed as increase in H3K4me3 level in presence of panobinostat measured after removal of drug by qRT-PCR analysis; type: functional, cell-based
# [11] = tested on: Umbilical cord derived endothelial colony forming cell; experiment: Activation of WNT pro-angiogenic pathway in human umbilical cord derived endothelial colony forming cells by measuring WNT9A level in presence of panobinostat by qRT-PCR analysis; type: cell-based; details: filed as activator
# Mus musculus [12] = experiment: Activation of vasculogenesis in NOD/SCID immunodeficient mouse xenografted with drug pretreated human umbilical cord derived endothelial colony forming cells assessed as increase in formation of micro-capillaries in presence of panobinostat by H and E staining analysis; type: functional, organism-based
# Procedure, shortened: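 ECFCs (4 × 10^6 cells/mL), drug cocktail-pretreated or not, mixed into 1.5 mg/mL type I collagen gels, polymerized 30 min at 37°C, held 18 hr in drug-free medium, implanted into flanks of 6–12-week-old NOD/SCID mice. Explants harvested at 3 weeks; H&E and anti-human CD31 staining; closed hCD31+ capillaries counted per area, n = 6 mice per group, ±SEM.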
# [13] = target: Histone-lysine N-methyltransferase EZH2 (Homo sapiens) (UniProt Q15910); experiment: Inhibition of EZH2 in human umbilical cord derived endothelial colony forming cells assessed as decrease in H3K27me1 level at 0.01 to 5 uM measured after 24 to 72 hrs by Western blotting analysis; type: cell-based; details: Umbilical cord derived endothelial colony forming cell, dose 0.01-5 µM, time 24-72 hrs; procedure, shortened: as §1
# HUVEC [14] = experiment: Effect on human umbilical cord derived endothelial colony forming cells assessed as reversal of decrease in H3 acetylation level in presence of panobinostat measured after 24 hrs of drug removal by qRT-PCR analysis; type: functional, cell-based
# HUVEC [15] = experiment: Effect on human umbilical cord derived endothelial colony forming cells assessed as reversal of increase in H3K4me3 level in presence of panobinostat measured after 24 hrs of drug removal by qRT-PCR analysis; type: functional, cell-based
# [16] = tested on: Umbilical cord derived endothelial colony forming cell; experiment: Activation of WNT pro-angiogenic pathway in human umbilical cord derived endothelial colony forming cells by measuring TCF7L1 level in presence of panobinostat by qRT-PCR analysis; type: cell-based; details: filed as activator
# HUVEC [17] = experiment: Effect on pro-angiogenic property in human umbilical cord derived endothelial colony forming cells assessed as increase in ERK2 protein phosphorylation by Western blotting analysis; type: functional, cell-based
# HUVEC [18] = experiment: Effect on pro-angiogenic property in human umbilical cord derived endothelial colony forming cells assessed as increase in DLL4 level in presence of panobinostat by qRT-PCR analysis; type: functional, cell-based
# [19] = tested on: Umbilical cord derived endothelial colony forming cell; experiment: Activation of WNT pro-angiogenic pathway in human umbilical cord derived endothelial colony forming cells by measuring EGR1 level in presence of panobinostat by qRT-PCR analysis; type: cell-based; details: filed as activator
# Mus musculus [20] = organism: Mus musculus; experiment: Effect on restoration of blood flow in athymic nude CD1 hindlimb ischemia mouse model in presence of panobinostat for 28 days by laser doppler perfusion imaging analysis; type: functional, organism-based; details: time 28.0 day
# Procedure, shortened: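 Left femoral artery ligated in 8-week-old female athymic nude CD1 mice; 5 × 10^5 ECFCs pretreated with the combination or vehicle, in 50 μL PBS, given as two intramuscular injections into adductor muscle after skin closure. Perfusion measured by laser Doppler pre-op, day 0 and later days; ischemic/non-ischemic ratio, n = 7–8 mice to day 14, 3–4 to day 28.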
# HUVEC [21] = experiment: Resistance to serum induced starvation of cell apoptosis in human umbilical cord derived endothelial colony forming cells grown in EBM2 medium measured in presence of panobinostat by annexin V staining analysis; type: functional, cell-based
# Procedure, shortened: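 Drug- or vehicle-pretreated ECFCs were serum-starved overnight (16 hr) in EBM-2 lacking supplements. Cells were then suspended in annexin V binding buffer, stained with annexin V and 7-AAD, and analysed by flow cytometry. Values are percentage of vehicle control ±SEM, n = 3 experiments in duplicate.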
# HUVEC [22] = experiment: Effect on pro-angiogenic property in human umbilical cord derived endothelial colony forming cells assessed as increase in ANGPT2 level by qRT-PCR analysis; type: functional, cell-based
# [23] = target: Histone-lysine N-methyltransferase EZH2 (Homo sapiens) (UniProt Q15910); experiment: Inhibition of EZH2 in human umbilical cord derived endothelial colony forming cells assessed as decrease in H3K27me2 level for 24 to 72 hrs by Western blotting analysis; type: cell-based; details: Umbilical cord derived endothelial colony forming cell, dose 0.01-5 µM, time 24-72 hrs; procedure, shortened: as §1
# HUVEC [24] = experiment: Effect on pro-angiogenic property in human umbilical cord derived endothelial colony forming cells assessed as increase in intracellular NOTCH protein phosphorylation by Western blotting analysis; type: functional, cell-based
# HUVEC [25] = experiment: Effect on human umbilical cord derived endothelial colony forming cells assessed as decrease in H3K27me3 level by ChIP-qPCR analysis; type: functional, cell-based
# HUVEC [26] = experiment: Effect on pro-angiogenic property in human umbilical cord derived endothelial colony forming cells assessed as increase in VEGFR1 protein level by Western blotting analysis; type: functional, cell-based
# [27] = tested on: Umbilical cord derived endothelial colony forming cell; experiment: Activation of WNT pro-angiogenic pathway in human umbilical cord derived endothelial colony forming cells by measuring JAG1 level in presence of panobinostat by qRT-PCR analysis; type: cell-based; details: filed as activator
# HUVEC [28] = experiment: Effect on pro-angiogenic property in human umbilical cord derived endothelial colony forming cells assessed as increase in cell migration treated at 5 uM for 72 hrs in presence of panobinostat measured by crystal violet staining analysis based gap closure assay; type: functional
smiles,measurement,setting,value
CCCc1cc(C)[nH]c(=O)c1CNC(=O)c1cc(-c2ccnc(N3CCN(C)CC3)c2)cc2c1cnn2C(C)C,Activity,HUVEC [1],Active
same,Activity,[2],Active
same,inhibition,[3],inactive
same,Activity,HUVEC [4],Active
same,Activity,[5],Active
same,Activity,HUVEC [6],Active
same,Activity,HUVEC [7],Active
same,Activity,[8],Active
same,inhibition,[9],inactive
same,Activity,HUVEC [10],Active
same,Activity,[11],Active
same,Activity,Mus musculus [12],Active
same,inhibition,[13],inactive
same,Activity,HUVEC [14],Active
same,Activity,HUVEC [15],Active
same,Activity,[16],Active
same,Activity,HUVEC [17],Active
same,Activity,HUVEC [18],Active
same,Activity,[19],Active
same,Activity,Mus musculus [20],Active
same,Activity,HUVEC [21],Active
same,Activity,HUVEC [22],Active
same,inhibition,[23],Dose-Dependent Effect
same,Activity,HUVEC [24],Active
same,Activity,HUVEC [25],Active
same,Activity,HUVEC [26],Active
same,Activity,[27],Active
same,Activity,HUVEC [28],Active
